RBBP9 inh: blocks human serine hydrolase RBBP9; recombinant RBBP9, FP-Rh probe fluorescence polarization; inhibition, % at 7.94 µM; actives 0.2% (n = 220,000); AID 1515;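 active = inhibition above the campaign mean of all tested compounds plus 3 SD, cut at about 14% in these data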
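Test system: recombinant human RBBP9; Timing: 30 min then 45 min, 25 °C; Detection: fluorescence polarization; Control set: RBBP9 with DMSO as uninhibited control, no-protein wells as full inhibition; Compound dosing: one concentration, 7.94 µM nominal, 0.794% DMSO; Probe or stimulus: FP-Rh activity-based probe, 375 nM before mixing.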
UBC13 inh: human UBC13 polyubiquitination inhibition. UBC13 polyubiquitin chain formation, TR-FRET. actives 0.47% (n = 330,000). inhibition, % at 20 µM. P61088; in the data active = inhibition above about 45%, passing the limit was not always enough
ALR inh: blocks human ALR sulfhydryl oxidase activity; purified ALR, DTT oxidation, H2O2 HRP-luminol luminescence; actives 3.8% (n = 290,000); inhibition, % (concentration not given with the values); P55789; AID 485317;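 active = mean replicate inhibition above about 79%, with every replicate also reaching it, limit read from the data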
Target sequence (P55789 whole entry, looked up): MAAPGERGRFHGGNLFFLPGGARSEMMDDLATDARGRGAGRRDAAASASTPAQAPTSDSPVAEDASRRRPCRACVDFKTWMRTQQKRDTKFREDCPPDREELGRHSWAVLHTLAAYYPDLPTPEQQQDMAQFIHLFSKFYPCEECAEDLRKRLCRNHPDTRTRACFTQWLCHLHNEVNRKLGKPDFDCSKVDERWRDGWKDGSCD
SUMO HTRF inh: blocks human SUMOylation mediated by UBC9. P63279. HTRF SUMOylation assay, SAE1/SAE2 + UBC9, in vitro. inhibition, % at 35 µM. actives 0.36% (n = 290,000); in the data active = inhibition above about 50%, passing the limit was not always enough
Target sequence (P63279 whole entry, looked up): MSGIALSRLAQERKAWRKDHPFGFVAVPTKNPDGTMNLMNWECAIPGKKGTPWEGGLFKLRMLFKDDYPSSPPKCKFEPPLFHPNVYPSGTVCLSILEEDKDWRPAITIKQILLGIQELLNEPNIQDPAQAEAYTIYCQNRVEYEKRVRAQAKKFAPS
Rin1-Abl PPI inh: human Rin1-Abl interaction inhibition | P00519+Q13671 | TR-FRET Rin1/Abl binding, biochemical | inhibition, % at 7.35 µM | actives 0.4% (n = 360,000) | AID 588664; in the data active = inhibition above about 5%, passing the limit was not always enough
PREPL inh: inhibits the human prolyl oligopeptidase-like enzyme. inhibition, % at 5.96 µM. recombinant PREPL, fluorescence polarization activity-based probe. actives 0.68% (n = 320,000). AID 2751. Q4J6C6; in the data active = inhibition above about 43%
Rin1 Abl conf: confirmation of inhibitors of human Rin1-Abl interaction; TR-FRET Rin1-Abl binding, purified proteins; inhibition, % at 7.35 µM; actives 49% (n = 1,300); shares compounds with Rin1-Abl PPI inh
GFP quench: counter-screen for Rin1-Abl inhibitors: GFP fluorescence quenchers | inhibitors/quenchers counterscreen | shares compounds with Rin1-Abl PPI inh | inhibition, % at 6.75 µM | actives 8.5% (n = 1,300);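 also: ABL1-eGFP fusion protein alone without its partner RIN1-SBP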
GFP quench DR: counter-screen for Rin1-Abl inhibitors: GFP quenchers, dose response | shares compounds with Rin1-Abl PPI inh | GFP fluorescence interference/quenching counterscreen | IC50, µM | 230 tested, under 10 active | AID 602182; call rule not given here;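 also: ABL1-eGFP fusion protein alone without its RIN1 binding partner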
Large screens that a line does not name were inactive (follow-up assays come after a bar, where shown). Compounds with a hit are over-represented: about 4.3% of the library has one in this group of screens. Rule as the data show it, unless noted: active = inhibition above about 6.5%; inactive = the rest.

CCCCn1c(N)c(C(=O)NCCN2CCOCC2)c2nc3ccccc3nc21	none
CCC(C)NC(=O)c1c(N)n(CCCOC)c2nc3ccccc3nc12 (centres undefined)	Rin1-Abl PPI inh 27 | Rin1 Abl conf inactive | GFP quench inactive
CC[C@H](OC(C)=O)C(C[C@H](C)N(C)C)(c1ccccc1)c1ccccc1	Rin1-Abl PPI inh 6.8 (no result: RBBP9 inh, ALR inh, SUMO HTRF inh) | Rin1 Abl conf 8.4 | GFP quench inactive
CN(C)C1C(=O)C(C(N)=O)=C(O)C2(O)C(=O)C3=C(O)c4c(O)cccc4C(C)(O)C3CC12 (centres undefined)	none (no result: RBBP9 inh, UBC13 inh)
CCCCn1c(NC(=O)c2ccc(Br)o2)c(C(=O)OCC)c2nc3ccccc3nc21	SUMO HTRF inh 100, Rin1-Abl PPI inh 7.3 | Rin1 Abl conf inactive | GFP quench inactive
CCC(C)NC(=O)c1c(N)n(CC2CCCO2)c2nc3ccccc3nc12 (centres undefined)	Rin1-Abl PPI inh 5.7 | Rin1 Abl conf inactive | GFP quench inactive
CN(C)[C@@H]1C(=O)C(C(N)=O)=C(O)[C@@]2(O)C(=O)C3=C(O)c4c(O)cccc4[C@@](C)(O)C3[C@H](O)C12 (some centres undefined)	Rin1-Abl PPI inh 19 (no result: RBBP9 inh, SUMO HTRF inh) | Rin1 Abl conf inactive | GFP quench inactive
CCN(CC)C(=O)c1ccc(NC(=O)c2cc(S(=O)(=O)N3CCCCCC3)ccc2OC)cc1	Rin1-Abl PPI inh 86 (no result: RBBP9 inh, SUMO HTRF inh) | Rin1 Abl conf 90 | GFP quench inactive | GFP quench DR inactive
CCCN1CCc2cc(O)cc3c2[C@H]1Cc1ccc(O)c(O)c1-3	ALR inh 99, Rin1-Abl PPI inh 11 (no result: RBBP9 inh, SUMO HTRF inh) | Rin1 Abl conf 12 | GFP quench 8.6
COc1ccc(-n2nnnc2C(c2cccc(OC)c2OC)N2CCC(n3c(=O)[nH]c4ccccc43)CC2)cc1 (centres undefined)	Rin1-Abl PPI inh 19 (no result: RBBP9 inh, UBC13 inh, ALR inh, SUMO HTRF inh, PREPL inh) | Rin1 Abl conf 16 | GFP quench inactive
CC1=C(O)C(=O)C=C2C1=CC=C1C2(C)CCC2(C)C3CC(C)(C(=O)O)CCC3(C)CCC12C (centres undefined)	none (no result: RBBP9 inh, UBC13 inh, ALR inh, SUMO HTRF inh, PREPL inh)
Nc1c(C(=O)NCCN2CCOCC2)c2nc3ccccc3nc2n1Cc1ccccc1	none
COC(=O)C(O)(c1ccc(NC(=O)c2ccccc2)cc1)C(F)(F)F (centres undefined)	none (no result: ALR inh)
CNCC(=O)c1ccccc1	none (no result: RBBP9 inh, SUMO HTRF inh)
COC(=O)CCCCC1SCC(NC(=O)c2ccccc2)C1Cl (centres undefined)	Rin1-Abl PPI inh 9.2 | Rin1 Abl conf 14 | GFP quench inactive
COc1ccc(-n2nnnc2C(c2ccnc3ccccc23)N2CCC(n3c(=O)[nH]c4ccccc43)CC2)cc1 (centres undefined)	none (no result: RBBP9 inh, UBC13 inh, ALR inh, SUMO HTRF inh, PREPL inh)
COc1cccc(C(c2nnnn2-c2ccc3c(c2)OCCO3)N2CCC(n3c(=O)[nH]c4ccccc43)CC2)c1OC (centres undefined)	Rin1-Abl PPI inh 20 (no result: RBBP9 inh, UBC13 inh, ALR inh, SUMO HTRF inh, PREPL inh) | Rin1 Abl conf 19 | GFP quench inactive | GFP quench DR inactive
CC(=O)OCC12CC(OC(=O)CC(C)C)C(C)=CC1OC1C(O)C(OC(C)=O)C2(C)C12CO2 (centres undefined)	none (no result: RBBP9 inh, UBC13 inh, ALR inh, SUMO HTRF inh, PREPL inh)
CCc1ccc(NP(=O)(Oc2ccccc2F)Oc2ccccc2F)cc1	none
CCC(C)NC(=O)c1c(N)n(Cc2ccc3c(c2)OCO3)c2nc3ccccc3nc12 (centres undefined)	Rin1-Abl PPI inh 8.5 | Rin1 Abl conf inactive | GFP quench inactive

Source: PubChem BioAssay
